# Measurements from different studies.
# Protocols differ between the studies behind these lines.
Structure (SMILES),tested on,test,test system,conditions,endpoint,result
CC(C)CC(=O)OC[C@H]1O[C@@](C#N)(c2ccc3c(N)ncnn23)[C@H](O)[C@@H]1O,,metabolic stability,"dog, plasma",5 µM,half-life,> 3.1 h
CC(=O)Oc1ccc(C=CC(=O)O)cc1OC(C)=O,HaCaT,"cell growth or viability, MTT",,24 h,CC50,> 250 µM
CC(=O)c1c(C)c2cnc(Nc3ccc(C4CCN(CCS(C)(=O)=O)CC4)cn3)nc2n(C2CCCC2)c1=O,,metabolic stability,"dog, liver S9",,half-life,1.72 h
COc1cc(C2C3=C(COC3=O)N(CCO)c3cc4c(cc32)CCC4)cc(OC)c1OC (centres unmarked),,general toxicity,female Sprague-Dawley rat,"intraperitoneal, single dose",MTD,≥ 400 mg/kg
Cc1ccc2cc(N3CCC4(O)C(=O)c5cc(C)c(C)cc5N=C34)ccc2n1 (centres unmarked),,general toxicity,rat,"intravenous, multiple doses",NOAEL,≥ 20 mg/kg
O=C(O)CCCOc1ccc(F)cc1-c1cc(-c2ccccc2C(F)(F)F)n(-c2ccccc2)n1,,general toxicity,rat,"intravenous, 25 µg/kg, single dose",NOAEL,≥ 0.025 mg/kg
COC(=O)C=Cc1ccc(OC(C)=O)c(OC(C)=O)c1,HaCaT,"cell growth or viability, MTT",,24 h,CC50,201 µM
Cc1ncc2n1-c1ccc(Cl)cc1C(c1ccccc1F)=NC2,,metabolic stability,"dog, hepatocytes",,half-life,0.616 h
